CCR6 antag: antagonists of human CCR6 receptor; CHO-K1 CCR6 PathHunter beta-arrestin, luminescence, CCL20-stimulated; inhibition, % at 20 µM; 340,000 tested, 0.49% active;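 active = compounds whose inhibition of the agonist-driven luminescence signal at 20 µM reaches about 50%, limit read from the data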;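 also: cells stimulated with CCL20 at 14 nM final; plate controls were DMSO with CCL20 for no effect and DMSO without agonist for full effect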
CXCR6 inh: blocks human CXCR6 beta-arrestin recruitment; CHO-K1 PathHunter CXCR6 beta-arrestin, luminescence; inhibition, % at 20 µM; 360,000 tested, 0.36% active; in the data active = inhibition above about 34%, passing the limit was not always enough;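 also: antagonist mode with CXCL16 agonist at 10 nM final; 0% = 10 nM CXCL16 with DMSO and 100% = unstimulated wells without agonist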
APJ antagonist: APJ receptor antagonism | AID 2521 | inhibition, % at 20 µM | 330,000 tested, 0.32% active | CHO-K1 APJ beta-arrestin complementation, luminescence;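 active = inhibition above about 40% at 20 µM, limit read from the data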;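 also: cells challenged with 10 nM apelin-13 agonist together with compound; plate controls were apelin-13 plus DMSO wells for no effect and DMSO wells lacking apelin-13 for full effect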
Target sequence (P35414 whole entry, looked up): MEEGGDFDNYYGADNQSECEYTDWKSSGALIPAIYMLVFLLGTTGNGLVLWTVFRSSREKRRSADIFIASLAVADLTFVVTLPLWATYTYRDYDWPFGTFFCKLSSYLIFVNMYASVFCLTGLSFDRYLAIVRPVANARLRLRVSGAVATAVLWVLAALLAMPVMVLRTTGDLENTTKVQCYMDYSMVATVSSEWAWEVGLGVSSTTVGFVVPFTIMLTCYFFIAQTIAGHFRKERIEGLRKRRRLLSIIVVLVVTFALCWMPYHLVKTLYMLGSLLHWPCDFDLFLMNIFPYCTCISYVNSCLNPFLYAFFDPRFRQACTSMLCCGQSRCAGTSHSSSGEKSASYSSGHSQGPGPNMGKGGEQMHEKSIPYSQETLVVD
EBI2 antag: antagonists of human EBI2 receptor. EBI2 beta-arrestin recruitment, luminescence, 7a,25-OHC stimulated. 360,000 tested, 0.81% active. inhibition, % at 5 µM; in the data active = inhibition above about 38%;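 also: enzyme fragment complementation signal reports receptor beta-arrestin coupling in cells; 0% = agonist plus DMSO wells and 100% = wells without agonist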
APJ agonist: activates the human apelin receptor APJ. P35414. CHO-K1 APJ PathHunter beta-arrestin, luminescence; 0% DMSO wells, 100% apelin. activation, % at 20 µM. 330,000 tested, 0.11% active. AID 2520;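 active = activation more than six SD over the plate average, tested at 20 µM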;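 also: 0% = DMSO alone and 100% = apelin-13 at 10 nM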
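Test system – PathHunter CHO-K1 APJ (AGTRL-1) beta-arrestin reporter cells · Input – 1000 cells/well · Compound – single test compound dose, 20 µM final, 1% DMSO · Times – compound stimulation 90 min at 25 °C, detection 60 min · Technique – beta-gal luminescence · Read-out basis – APJ–arrestin association signal · Control set – negative DMSO alone, positive Apelin-13 at 10 nM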
EBI2 conf: EBI2 (human) antagonism, single concentration confirmation; EBI2 beta-arrestin luminescence, 7a,25-OHC antagonism; inhibition, % at 5 µM; AID 651997; shares compounds with EBI2 antag; 2,400 tested, 29% active;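 active = inhibition of at least 50%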
EBI2 ag: EBI2 agonism counter-screen | shares compounds with EBI2 antag | EBI2-expressing cells, agonist mode, luminescence, 60 min; 0% vehicle, 100% 7α,25-dihydroxycholesterol control | activation, % at 5 µM | 2,400 tested, under 10 active;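 active = activation of at least 50%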
bGal cs: inhibits E. coli beta-galactosidase, counter-screen for EBI2 antagonists; AID 652176; inhibition, % at 5 µM; shares compounds with EBI2 antag; 2,400 tested, 1% active; purified beta-galactosidase, luminescent Galacton Star, 15 min;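 active = replicate-average signal at least 3 plate SD below neutral wells, shown as high inhibition, flagging enzyme-inhibiting false positives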;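 also: 0% = DMSO wells with enzyme and 100% = wells lacking enzyme; higher means stronger loss of beta-gal luminescence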
Active calls of the source: *; / = no result shown. An excerpt weighted towards active compounds, which were near 1.5% of everything screened.

SMILES	CCR6 antag	CXCR6 inh	APJ antagonist	EBI2 antag	APJ agonist	EBI2 conf	EBI2 ag	bGal cs
COc1ccc(-c2cc(-c3nnc(COC(=O)c4ccc(O)cc4)o3)c3ccccc3n2)cc1OC	-2.9	4.7	-31.1	45.7*	-1.2	8.3	4.1	5.5
CCN1CCN(C(=O)/C=C/c2ccc(F)cc2)CC1	4.0	0.4	2.1	83.7*	-0.5	71.2*	0.4	4.9
COc1ccccc1N(CC(=O)Nc1cccc(C(F)(F)F)c1)S(C)(=O)=O	11.5	1.6	5.4	-3.4	-2.5	/	/	/
CCC(C)n1ncn(-c2ccc(N3CCN(c4ccc(OC)cc4)CC3)cc2)c1=O (stereo unspecified)	12.0	-11.7	-0.5	-4.6	1.1	/	/	/
Cc1nn(-c2ccccc2)c(C)c1/C=N/NC(=O)c1cc(-c2ccc(Cl)s2)[nH]n1	-6.1	-8.2	4.6	52.4*	0.8	30.3	1.2	9.9
CCn1c(N2CCN(C(=O)/C=C/c3ccccc3)CC2)nc2ccccc21	4.2	1.0	4.6	86.4*	-3.2	56.2*	-1.7	-5.5
O=C(/C=C/c1ccccc1Cl)N1CCN(c2ncccn2)CC1	14.8	1.4	-5.1	60.0*	1.4	38.9	-0.9	-20.1
CC(C)CC1C(=O)N(Cc2cn(CCC3OCCO3)nn2)CCS(=O)(=O)N1Cc1ccc(-c2ccncc2)cc1 (stereo unspecified)	/	5.9	/	-9.6	/	/	/	/
O=C1CC(SCCO)C(=O)N1c1ccc(Oc2ccccc2)cc1 (stereo unspecified)	-5.4	5.5	-2.3	1.3	-3.3	/	/	/
CCN(CC(=O)Nc1c(F)cccc1F)C(=O)/C=C/c1ccc(C)cc1	-7.6	5.3	13.8	94.5*	-4.9	80.0*	-1.3	-5.5
CN1CCN(NC(=O)/C=C/c2ccc(C(C)(C)C)cc2)CC1	-2.7	-1.7	10.7	6.6	-6.3	/	/	/
COc1nc(OC)nc(Oc2ccc(Cl)cc2[N+](=O)[O-])n1	-2.9	-11.0	-15.3	-5.4	1.4	/	/	/
Cc1cc(Br)ccc1S(=O)(=O)n1ccnc1C	-2.5	1.0	-6.9	4.2	-0.7	/	/	/
COc1ccc2cc(C#CC3=CC(=O)C[C@H](c4ccc(F)cc4)C3)ccc2c1	/	-5.6	/	-2.0	/	/	/	/
O=C(c1cc2c(s1)-c1ccccc1OC2)N1CCN(c2ccccc2)CC1	2.5	-0.4	18.2	60.1*	-0.8	54.8*	-1.2	-14.5
O=C(O)CCCCCCCCCCCNC(=O)NC12CC3CC(CC(C3)C1)C2	1.2	-7.3	3.0	-3.5	-1.6	/	/	/
O=c1c2nnn(-c3ccccc3)c2ncn1C/C=C/c1ccccc1	8.9	-1.2	4.3	-5.3	-2.9	/	/	/
COc1ccc(-c2cc3nc(-c4ccccc4)cc(N4CCCC(O)C4)n3n2)cc1 (stereo unspecified)	-9.6	-13.7	-4.3	66.2*	1.6	55.1*	0.8	6.4
Cc1ccsc1CN(C)CC(=O)NCC(=O)Nc1ccc(F)c(F)c1F	-3.1	0.2	0.8	-1.7	-3.0	/	/	/
CCC(=O)c1ccc(OCC(=O)Nc2nc(-c3cccnc3)cs2)cc1	-6.5	-6.9	-0.8	-6.5	9.5	/	/	/
CSc1ccc(/C=C/C(=O)c2ccc(NC(C)=O)cc2)cc1	10.3	6.4	1.8	80.5*	-2.1	39.8	-0.1	6.2
Cc1ccc2c(CC(=O)N3CCN(S(=O)(=O)c4ccccc4)CC3)coc2c1	-6.3	-3.2	22.9	24.4	-3.6	/	/	/
Cc1occc1-c1nnc(SCC(N)=O)n1Cc1ccccc1	0.1	-2.3	-8.5	10.4	-1.5	/	/	/
COc1ccc(C2c3ccc(O)cc3Oc3ncn4nc(-c5cccnc5)nc4c32)cc1OC (stereo unspecified)	13.4	13.1	4.5	81.5*	-2.0	55.4*	-1.0	8.9
CC(=O)c1c(C(C)=O)c(C)n(-c2cccc([N+](=O)[O-])c2)c1C	15.4	6.6	4.5	-6.8	-0.7	/	/	/
O=C(CCNC(=O)C1CCN(S(=O)(=O)c2ccc(F)cc2)CC1)NCCc1ccc(Cl)cc1	7.0	-2.9	20.5	0.7	0.2	/	/	/
COn1c(-c2ccccc2)nc2c1CCc1c-2no[n+]1[O-]	2.1	4.7	1.1	-7.7	0.9	/	/	/

High-throughput results (PubChem BioAssay)
